Screening data from PubChem.
The list is not random: actives were taken first. Their share in the collection is about 7.2%.
PLAP activator = human PLAP activation; 96,000 tested, 1.2% active; activation fold at 20 µM; purified PLAP enzyme, luminescent substrate read-out; hits give high values; in the data active = activation fold above about 2
Target sequence (P05187 whole entry, looked up): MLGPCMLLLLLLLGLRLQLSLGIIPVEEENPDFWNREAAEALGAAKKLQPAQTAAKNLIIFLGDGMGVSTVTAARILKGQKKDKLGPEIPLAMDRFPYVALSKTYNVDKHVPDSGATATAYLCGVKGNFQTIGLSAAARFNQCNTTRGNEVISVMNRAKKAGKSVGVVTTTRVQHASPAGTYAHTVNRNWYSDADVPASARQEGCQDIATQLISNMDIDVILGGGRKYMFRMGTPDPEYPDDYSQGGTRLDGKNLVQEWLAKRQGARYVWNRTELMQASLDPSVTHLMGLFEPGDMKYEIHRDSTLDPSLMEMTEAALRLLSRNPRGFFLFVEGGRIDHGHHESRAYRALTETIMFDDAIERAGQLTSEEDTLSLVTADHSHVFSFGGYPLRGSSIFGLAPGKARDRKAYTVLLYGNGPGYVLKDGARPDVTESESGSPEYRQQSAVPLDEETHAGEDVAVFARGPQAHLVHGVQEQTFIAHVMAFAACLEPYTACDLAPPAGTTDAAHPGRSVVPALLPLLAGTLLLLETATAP
PostGolgi ctrl = growth of the yeast control strain, post-Golgi counter-screen. AID 738. efflux-deficient yeast background strain, growth absorbance A615, 16 h. inhibition, % at 10 µM. 98,000 tested, 5% active
PostGolgi yeast = growth inhibition of a yeast mutant, post-Golgi transport screen; post-Golgi transport phenotypic cell assay; inhibition, % at 10 µM; 98,000 tested, 0.9% active;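 also: yeast cells grown in 1536-well plates; yeast grown about 18 h at 30C before absorbance read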
Ecoli tolC = blocks growth of E. coli BW25113 tolC mutant; AID 573; 65,000 tested, 2.2% active; growth inhibition, % at 10 µM (by protocol); OD615;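 active = growth inhibition at or above a cutoff equal to the mean over every tested compound plus 3 SD, cut at about 60% in these data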;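 also: growth measured after 20 h incubation at 37 °C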
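test system = E. coli BW25113 ΔtolC::kan bacteria | medium = LB with kanamycin 50 µg/mL | signal = OD at 615 nm | schedule = 37 °C, 20 h exposure | evaluation = % inhibition of E. coli growth | compound dosing = one dose of 10 µM final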
Ecoli WT expand = E. coli BW25113 growth inhibition, expanded screen; OD600 absorbance; growth inhibition, % at 100 µM; 98,000 tested, 0.15% active;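 active = growth inhibition above about 50% at one test dose, limit read from the data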;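 also: growth measured after 20 h incubation at 37 °C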
Active calls of the source: *. Rule as the data show it, unless noted: active = inhibition above about 30%; inactive = the rest.

Results for Clc1ccc(CSc2nc3ccncc3[nH]2)cc1 ?
PLAP activator: 1.9; PostGolgi ctrl: 9; PostGolgi yeast: 7; Ecoli WT expand: 9

How did CCOC(=O)CSc1snnc1-c1ccccc1 do in these assays?
PLAP activator: 0.8; PostGolgi ctrl: 12; PostGolgi yeast: 9; Ecoli WT expand: -1

Results for CCn1c(SCC(=O)Nc2cc(OC)ccc2OC)nnc1C1CCCCC1 ?
PLAP activator: 1.7; PostGolgi ctrl: 3; PostGolgi yeast: 4; Ecoli tolC: 5; Ecoli WT expand: 6

How did Cc1ccc(C)c(C(=O)NCCN(C)C)c1 do in these assays?
PLAP activator: 0.9; PostGolgi ctrl: 9; PostGolgi yeast: -7; Ecoli tolC: -13; Ecoli WT expand: 0

How did Cc1cc(C)nc(SCC(=O)Nc2ccc(N3CCOCC3)cc2)n1 do in these assays?
PLAP activator: 0.9; PostGolgi ctrl: 10; PostGolgi yeast: 5; Ecoli tolC: 32; Ecoli WT expand: 14

How did O=C(NCc1ccccn1)c1cn(CCc2ccccc2)nn1 do in these assays?
PLAP activator: 1.1; PostGolgi ctrl: 9; PostGolgi yeast: 3; Ecoli tolC: -7; Ecoli WT expand: 2

What do the screens show for `Cc1cc(C)cc(Oc2cc(NC(=O)c3cn(C)nc3C)cc([N+](=O)[O-])c2)c1`?
PLAP activator: 0.9; PostGolgi ctrl: -3; PostGolgi yeast: 6; Ecoli WT expand: -10

Results for COC(=O)c1sccc1NC(=O)CN1CCN(c2ccc(F)cc2)CC1 ?
PLAP activator: 1.7; PostGolgi ctrl: 32*; PostGolgi yeast: -1; Ecoli tolC: 54; Ecoli WT expand: -34

How did COc1ccccc1-c1nc(C#N)c(NCc2ccc(F)cc2)o1 do in these assays?
PLAP activator: 0.9; PostGolgi ctrl: 41*; PostGolgi yeast: 0; Ecoli tolC: 54; Ecoli WT expand: 5

How did Cc1cccc(NC(=O)c2ccccc2OCC(=O)c2ccccc2)c1 do in these assays?
PLAP activator: 1.4; PostGolgi ctrl: 30*; PostGolgi yeast: -4; Ecoli WT expand: -15

Results for CCn1cnc2sc(C)c(C)c2c1=O ?
PLAP activator: 0.8; PostGolgi ctrl: 32*; PostGolgi yeast: 12; Ecoli WT expand: -3

How did COC(=O)c1ccccc1NC(=O)CNc1cc(Cl)ccc1N1CCOCC1 do in these assays?
PLAP activator: 1.7; PostGolgi ctrl: 35*; PostGolgi yeast: 6; Ecoli tolC: 24; Ecoli WT expand: -2

What do the screens show for `O=C(C1CC1)N1CCc2cc(Br)cc(S(=O)(=O)N3CCCCCC3)c21`?
PLAP activator: 1.5; PostGolgi ctrl: 41*; PostGolgi yeast: -1; Ecoli tolC: 27; Ecoli WT expand: -2

Results for CCSC(C)CC1C/C(=N/O)c2c(CC)noc2C1 (centres undefined) ?
PLAP activator: 0.8; PostGolgi ctrl: 14; PostGolgi yeast: 1; Ecoli tolC: 61*; Ecoli WT expand: 10

What do the screens show for `N#Cc1cc2ccccc2nc1SCC(=O)Nc1ccc(S(=O)(=O)N2CCCC2)cc1`?
PLAP activator: 1.5; PostGolgi ctrl: 1; PostGolgi yeast: -13; Ecoli tolC: 19; Ecoli WT expand: -13

How did Cc1cccc(NC(=S)NNC(=O)CC(C)O)c1C (centres undefined) do in these assays?
PLAP activator: 2*; PostGolgi ctrl: 48*; PostGolgi yeast: -3; Ecoli WT expand: -1

How did CC1(C)CC(NC(=O)CCC2CCCC2)CC(C)(C)N1 do in these assays?
PLAP activator: 0.7; PostGolgi ctrl: 40*; PostGolgi yeast: -8; Ecoli tolC: -1; Ecoli WT expand: 7

How did Oc1cccc2ccc(Nc3ccccn3)nc12 do in these assays?
PLAP activator: 0.6; PostGolgi ctrl: 15; PostGolgi yeast: 2; Ecoli tolC: 2; Ecoli WT expand: 100*

What do the screens show for `O=C(c1ccc(F)cc1)C1CCN(C(=O)NC2CCCCC2)CC1`?
PLAP activator: 1; PostGolgi ctrl: 0; PostGolgi yeast: 1; Ecoli WT expand: 2

What do the screens show for `O=C(NCC(c1cccnc1)N1CCN(c2ccccc2F)CC1)c1ccccc1` (centres undefined)?
PLAP activator: 1.2; PostGolgi ctrl: 3; PostGolgi yeast: 10; Ecoli tolC: 3; Ecoli WT expand: 5

Results for CN1CCC(N(C)C(=O)CCc2nc3ccccc3c(=O)[nH]2)CC1 ?
PLAP activator: 1.2; PostGolgi ctrl: 6; PostGolgi yeast: -37; Ecoli WT expand: 0

Results for Cc1ccc(S(=O)(=O)N(Cc2ccccc2)Cc2ccco2)cc1 ?
PLAP activator: 0.7; PostGolgi ctrl: 10; PostGolgi yeast: -2; Ecoli tolC: 64*; Ecoli WT expand: 15

Results for CCOC(=O)N1CCN(c2ncnc3c2[nH]c2ccc(OC)cc23)CC1 ?
PLAP activator: 0.9; PostGolgi ctrl: 37*; PostGolgi yeast: -5; Ecoli tolC: 7; Ecoli WT expand: 4

How did Cc1ccc(CSCC(=O)N2CCOCC2)cc1 do in these assays?
PLAP activator: 0.9; PostGolgi ctrl: 4; PostGolgi yeast: -2; Ecoli WT expand: 0

How did COc1cccc(NC(=O)N(C2CCCCC2)C(C)c2cccs2)c1 (centres undefined) do in these assays?
PLAP activator: 1.1; PostGolgi ctrl: 13; PostGolgi yeast: 10; Ecoli WT expand: -6

What do the screens show for `O=S(=O)(c1ccc(Cl)cc1)N1CCN(C2CCN(Cc3ccccc3)CC2)CC1`?
PLAP activator: 1.5; PostGolgi ctrl: 27; PostGolgi yeast: 90*; Ecoli WT expand: 9

Results for COc1cccc(CNn2c(-c3cccc(C)c3)nc3ccccc3c2=O)c1 ?
PLAP activator: 1.7; PostGolgi ctrl: 36*; PostGolgi yeast: 4; Ecoli WT expand: -23

Results for COC(=O)c1nn(-c2ccc3c(c2)CCN3C(C)=O)cc1O ?
PLAP activator: 1.1; PostGolgi ctrl: 7; PostGolgi yeast: -3; Ecoli WT expand: 7

What do the screens show for `COC(=O)c1ccc(NC(=O)CN2CCN(c3cccc(Cl)c3)CC2)cc1`?
PLAP activator: 1; PostGolgi ctrl: 27; PostGolgi yeast: 3; Ecoli tolC: 75*; Ecoli WT expand: -13

How did CCC(=O)c1c[nH]c(C(=O)NCCCn2ccnc2)c1 do in these assays?
PLAP activator: 1.1; PostGolgi ctrl: 0; PostGolgi yeast: 7; Ecoli WT expand: -2

What do the screens show for `CCN(CC)S(=O)(=O)c1cccc(C(=O)N2CC(O)CC2C(=O)OC)c1` (centres undefined)?
PLAP activator: 1; PostGolgi ctrl: 10; PostGolgi yeast: 2; Ecoli WT expand: 0

Results for CNC(=S)N(Cc1ccc(OC)cc1)C1CC(=O)N(c2ccc(Cl)cc2)C1=O (centres undefined) ?
PLAP activator: 1; PostGolgi ctrl: 3; PostGolgi yeast: 16; Ecoli WT expand: 2

Results for CC(C)(C)N1C(=O)Cc2c1nc(N)c1c(N)nc(N3CCCCC3CO)c(C#N)c21 (centres undefined) ?
PLAP activator: 1.3; PostGolgi ctrl: -13; PostGolgi yeast: 3; Ecoli tolC: 80*; Ecoli WT expand: 8

Results for Cn1c(C(=O)NCCCN2CCCC2=O)cc2c(=O)n3ccccc3nc21 ?
Ecoli tolC: -24
